pKi: −log10 of the molar value. The source made the active and inactive calls. No cut-off for these calls is given here.
Key:
Rattus norvegicus [1] = test: Compound was evaluated in stimulus generalization test using animals trained to discriminate TFMPP from saline, and the drug appropriate responding at dose of 0.5 mg/kg; assay type: functional
In short: (§1)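 Male Sprague-Dawley rats (n = 6) trained to discriminate 0.5 mg/kg TFMPP HCl from saline on a two-lever operant task, VI 15-s food reward. Challenge doses were given ip in random order 15 min before a 2.5-min extinction test, with at least three training sessions between tests. Fewer than five total responses was scored as disruption.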

Rattus norvegicus [2] = test: Stimulus generalization studies in TFMPP trained animals and the number of animals responding /number to receive dose of drug was determined at dose of 0.5 mg/kg; 6/6; assay type: functional; in short: as §1
Rattus norvegicus [3] = test: Compound was evaluated in stimulus generalization test using animals trained to discriminate TFMPP from saline, and the mean responses per min at dose of 0.5 mg/kg; assay type: functional; in short: as §1
Rattus norvegicus [4] = test: Compound was evaluated in stimulus generalization test using animals trained to discriminate DOM from saline, and the drug appropriate responding at dose of 0.3 mg/kg; Not responding; assay type: functional, organism-based; set-up: dose 0.3 mg/kg
In short: (§2)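 Male Sprague-Dawley rats (n = 10) trained to discriminate 1.0 mg/kg DOM HCl from saline on a two-lever operant task, VI 15-s food reinforcement. Test doses were given ip in random order, 15 min pre-session, with at least three training sessions between tests. Responding was scored in a 2.5-min extinction session. Rats with fewer than five total responses were counted as disrupted.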

[5] = Displacement of [3H]5-HT from 5-hydroxytryptamine 1 receptor of rat cortical membrane homogenates
Rattus norvegicus [6] = test: Compound was evaluated in stimulus generalization test using animals trained to discriminate DOM from saline, and the drug appropriate responding at dose of 0.05 mg/kg; assay type: functional; in short: as §2
Rattus norvegicus [7] = test: Compound was evaluated in stimulus generalization test using animals trained to discriminate DOM from saline, and the drug appropriate responding at dose of 0.5 mg/kg; Not responding; assay type: functional, organism-based; set-up: dose 0.5 mg/kg; in short: as §2
[8] = biological target: Serotonin 2 (5-HT2) receptor (Rattus norvegicus, UniProt P30994+P08909+P14842); test: Displacement of [3H]ketanserin from 5-hydroxytryptamine 2 receptor of rat cortical membrane homogenates
Rattus norvegicus [9] = test: Compound was evaluated in stimulus generalization test using animals trained to discriminate DOM from saline, and the mean responses per min at dose of 0.05 mg/kg; assay type: functional; in short: as §2
Rattus norvegicus [10] = test: Compound was evaluated in stimulus generalization test using animals trained to discriminate DOM from saline, and the drug appropriate responding at dose of 2.0 mg/kg; Not responding; assay type: functional, organism-based; set-up: dose 2 mg/kg; in short: as §2
Rattus norvegicus [11] = test: Compound was evaluated in stimulus generalization test using animals trained to discriminate DOM from saline, and the drug appropriate responding at dose of 0.1 mg/kg; assay type: functional; in short: as §2
Rattus norvegicus [12] = test: Compound was evaluated in stimulus generalization test using animals trained to discriminate DOM from saline, and the mean responses per min at dose of 0.1 mg/kg; assay type: functional; in short: as §2

| Structure (SMILES) | pKi [5] | Ki [8] | further results |
| --- | --- | --- | --- |
| FC(F)(F)c1cccc(N2CCNCC2)c1 | – | – | Drug responding (Rattus norvegicus [1]): 92%; Activity (Rattus norvegicus [2]): 6; Mean response/min (Rattus norvegicus [3]): 18.2 |
| c1ccc(N2CCNCC2)cc1 [PHENYLPIPERAZINE] | 6.87 | 2.1 µM | Drug responding (Rattus norvegicus [4]): inactive; Drug responding (Rattus norvegicus [6]): 7%; Drug responding (Rattus norvegicus [7]): inactive; Mean response/min (Rattus norvegicus [9]): 13.1; Drug responding (Rattus norvegicus [10]): inactive; Drug responding (Rattus norvegicus [11]): 8%; Mean response/min (Rattus norvegicus [12]): 11.9 |
| c1ccc2nc(N3CCCCC3)ccc2c1 | < 4.00 | > 150 µM | – |
| COc1cccc2ccc(N3CCNCC3)nc12 | 6.38 | 0.31 µM | – |
| c1ccc2nc(N3CCNCC3)ccc2c1 [QUIPAZINE] | 6.64 | 0.23 µM | – |
| COc1cccc2ccc(N3CCN(C)CC3)nc12 | 5.72 | 1.2 µM | – |
| CCCN(CCC)c1ccc2ccccc2n1 | 4.60 | 50 µM | – |

From ChEMBL document CHEMBL1123371, “5-HT1 and 5-HT2 binding characteristics of some quipazine analogues” (J Med Chem, 1986)
